In brackets after ≈: the same amount, converted by molar mass.
Tests used:
Lichtheimia corymbifera [1] = assay: Antifungal activity against Absidia corymbifera 272 after 24 hrs by microdilution method; format: functional; conditions: Lichtheimia corymbifera, 272, 24 h
In short: (§1)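 Filamentous strains held on Sabouraud dextrose agar. NCCLS M27-A broth microdilution in RPMI 1640 with L-glutamine and 0.165 M MOPS, pH 7.0. DMSO diluent ≤2% final; twofold dilutions 500–0.48. Inoculum 5 × 10³ ± 0.2 cfu mL⁻¹ final.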

Candida tropicalis [2] = assay: Antifungal activity against Candida tropicalis 156 after 48 hrs by microdilution method; format: functional; conditions: Candida tropicalis, 156, 48 h
In short: (§2)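 Yeasts held on Sabouraud dextrose agar. MIC by NCCLS M27-A broth microdilution in RPMI 1640 with L-glutamine, buffered with 0.165 M MOPS to pH 7.0. Compounds in DMSO (≤2% final), twofold dilutions 500–0.48. Final inoculum 5 × 10³ ± 0.2 cfu mL⁻¹. Incubated at 35 °C; absorbance at 540 nm read at 24 and 48 h. MIC is 80% growth inhibition versus control; run twice in duplicate.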

CCRF-CEM = assay: Cytostatic activity against human CCRF-CEM cells after 72 hrs by XTT assay; format: functional, cell-based
In short: (§3)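 Leukemia cells (L1210 ATCC CCL 219, CCRF-CEM ATCC CCL 119, HL-60 ATCC CCL 240) grown in 24-well plates in RPMI 1640 with fetal calf serum. Growth assessed 72 h after drug addition. Viability measured by XTT spectrophotometric assay; potency given as IC50.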

Pichia kudriavzevii [3] = assay: Antifungal activity against Candida krusei E28 after 48 hrs by microdilution method; format: functional; conditions: E28, 48 h; in short: as §2
Candida parapsilosis [4] = assay: Antifungal activity against Candida parapsilosis ATCC 22019 after 48 hrs by microdilution method; format: functional; conditions: Lodderomyces parapsilosis, ATCC 22019, 48 h; in short: as §2
[5] = system: Trichophyton mentagrophytes; assay: Antifungal activity against Trichophyton mentagrophytes 445 after 72 hrs by microdilution method; format: functional; conditions: Trichophyton mentagrophytes, 445, 72 h
In short: (§4)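 Dermatophyte held on Sabouraud dextrose agar. M27-A microdilution in MOPS-buffered (0.165 M, pH 7.0) RPMI 1640 with L-glutamine. DMSO ≤2% final; twofold dilutions 500–0.48. Inoculum 5 × 10³ ± 0.2 cfu mL⁻¹ final. Incubated at 35 °C; MIC read visually at 72 and 120 h as 80% inhibition of control growth; determined twice in duplicate.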

Nakaseomyces glabratus [6] = assay: Antifungal activity against Candida glabrata 20/I after 24 hrs by microdilution method; format: functional; in short: as §2
Trichosporon beigelii [7] = assay: Antifungal activity against Trichosporon beigelii 1188 after 48 hrs by microdilution method; format: functional; conditions: Trichosporon beigelii, 1188, 48 h; in short: as §2
Trichosporon beigelii [8] = assay: Antifungal activity against Trichosporon beigelii 1188 after 24 hrs by microdilution method; format: functional; conditions: Trichosporon beigelii, 1188, 24 h; in short: as §2
Aspergillus fumigatus [9] = assay: Antifungal activity against Aspergillus fumigatus 231 after 24 hrs by microdilution method; format: functional; conditions: Aspergillus fumigatus, 231, 24 h; in short: as §1
Candida albicans [10] = assay: Antifungal activity against Candida albicans ATCC 44859 after 48 hrs by microdilution method; format: functional; conditions: ATCC 44859, 48 h; in short: as §2
[11] = system: Trichophyton mentagrophytes; assay: Antifungal activity against Trichophyton mentagrophytes 445 after 120 hrs by microdilution method; format: functional; conditions: Trichophyton mentagrophytes, 445, 120 h; in short: as §4
Nakaseomyces glabratus [12] = assay: Antifungal activity against Candida glabrata 20/I after 48 hrs by microdilution method; format: functional; in short: as §2
Candida tropicalis [13] = assay: Antifungal activity against Candida tropicalis 156 after 24 hrs by microdilution method; format: functional; conditions: Candida tropicalis, 156, 24 h; in short: as §2
Candida parapsilosis [14] = assay: Antifungal activity against Candida parapsilosis ATCC 22019 after 24 hrs by microdilution method; format: functional; conditions: Lodderomyces parapsilosis, ATCC 22019, 24 h; in short: as §2
Pichia kudriavzevii [15] = assay: Antifungal activity against Candida krusei E28 after 24 hrs by microdilution method; format: functional; conditions: E28, 24 h; in short: as §2
Clavispora lusitaniae [16] = assay: Antifungal activity against Candida lusitaniae 2446/I after 48 hrs by microdilution method; format: functional; in short: as §2
Pichia kudriavzevii [17] = assay: Antifungal activity against Candida krusei ATCC 6258 after 24 hrs by microdilution method; format: functional; conditions: ATCC 6258, 24 h; in short: as §2
Candida albicans [18] = assay: Antifungal activity against Candida albicans ATCC 44859 after 24 hrs by microdilution method; format: functional; conditions: ATCC 44859, 24 h; in short: as §2
HL-60 = assay: Cytostatic activity against human HL60 cells after 72 hrs by XTT assay; format: functional, cell-based; conditions: hl-60; in short: as §3
HeLa S3 = assay: Cytostatic activity against human HeLaS3 cells after 48 hrs by XTT assay
Candida albicans [19] = assay: Antifungal activity against Candida albicans ATCC 90028 after 24 hrs by microdilution method; format: functional; conditions: ATCC 90028, 24 h; in short: as §2
Aspergillus fumigatus [20] = assay: Antifungal activity against Aspergillus fumigatus 231 after 48 hrs by microdilution method; format: functional; conditions: Aspergillus fumigatus, 231, 48 h; in short: as §1
Lichtheimia corymbifera [21] = assay: Antifungal activity against Absidia corymbifera 272 after 48 hrs by microdilution method; format: functional; conditions: Lichtheimia corymbifera, 272, 48 h; in short: as §1
Clavispora lusitaniae [22] = assay: Antifungal activity against Candida lusitaniae 2446/I after 24 hrs by microdilution method; format: functional; in short: as §2
Candida albicans [23] = assay: Antifungal activity against Candida albicans ATCC 90028 after 48 hrs by microdilution method; format: functional; conditions: ATCC 90028, 48 h; in short: as §2
L1210 = assay: Cytostatic activity against mouse L1210 cells after 72 hrs by XTT assay; format: functional, cell-based; in short: as §3
Pichia kudriavzevii [24] = assay: Antifungal activity against Candida krusei ATCC 6258 after 48 hrs by microdilution method; format: functional; conditions: ATCC 6258, 48 h; in short: as §2

| Compound | MIC80 (Lichtheimia corymbifera [1]) [µM] | MIC80 (Candida tropicalis [2]) [µM] | MIC80 (Pichia kudriavzevii [3]) [µM] | MIC80 (Candida parapsilosis [4]) [µM] | MIC80 [5] [µM] | MIC80 (Nakaseomyces glabratus [6]) [µM] | MIC80 (Trichosporon beigelii [7]) [µM] | MIC80 (Trichosporon beigelii [8]) [µM] | MIC80 (Aspergillus fumigatus [9]) [µM] | MIC80 (Candida albicans [10]) [µM] | MIC80 [11] [µM] | MIC80 (Nakaseomyces glabratus [12]) [µM] | MIC80 (Candida tropicalis [13]) [µM] | MIC80 (Candida parapsilosis [14]) [µM] | MIC80 (Pichia kudriavzevii [15]) [µM] | MIC80 (Clavispora lusitaniae [16]) [µM] | MIC80 (Pichia kudriavzevii [17]) [µM] | MIC80 (Candida albicans [18]) [µM] | IC50 (HL-60) | MIC80 (Candida albicans [19]) [µM] | other results |
| --- | --- | --- | --- | --- | --- | --- | --- | --- | --- | --- | --- | --- | --- | --- | --- | --- | --- | --- | --- | --- | --- |
| O=C1OC(COc2cccc(C(=O)O)c2)C=C1c1ccc(Br)cc1 (centres undefined) | 62.5 (≈ 24.3 µg/mL) | 7.81 (≈ 3.04 µg/mL) | 15.6 (≈ 6.08 µg/mL) | 15.6 (≈ 6.08 µg/mL) | 0.97 (≈ 0.378 µg/mL) | 1.95 (≈ 0.759 µg/mL) | 15.6 (≈ 6.08 µg/mL) | 15.6 (≈ 6.08 µg/mL) | 1.95 (≈ 0.759 µg/mL) | 1.95 (≈ 0.759 µg/mL) | 1.95 (≈ 0.759 µg/mL) | 1.95 (≈ 0.759 µg/mL) | 7.81 (≈ 3.04 µg/mL) | 15.6 (≈ 6.08 µg/mL) | 15.6 (≈ 6.08 µg/mL) | 7.81 (≈ 3.04 µg/mL) | 15.6 (≈ 6.08 µg/mL) | 0.97 (≈ 0.378 µg/mL) | Not Active | 3.9 (≈ 1.52 µg/mL) | IC50 (CCRF-CEM; Homo sapiens, CCRF-CEM, 72 h, read-out: IC50): 1640 nM; IC50 (HeLa S3; Homo sapiens, HeLa S3, 48 h, read-out: IC50): 1440 nM; MIC80 (Aspergillus fumigatus [20]): 7.81 µM (≈ 3.04 µg/mL); MIC80 (Lichtheimia corymbifera [21]): 62.5 µM (≈ 24.3 µg/mL); MIC80 (Clavispora lusitaniae [22]): 7.81 µM (≈ 3.04 µg/mL); MIC80 (Candida albicans [23]): 15.6 µM (≈ 6.08 µg/mL); IC50 (L1210; Mus musculus, L1210, 72 h, read-out: IC50): 7420 nM; MIC80 (Pichia kudriavzevii [24]): 15.6 µM (≈ 6.08 µg/mL) |
| O=C1O/C(=C\CCCO)C=C1c1ccc(Br)cc1 | 62.5 (≈ 19.3 µg/mL) | > 500 | > 500 | > 500 | 62.5 (≈ 19.3 µg/mL) | > 500 | > 500 | > 500 | > 500 | 125 (≈ 38.6 µg/mL) | 62.5 (≈ 19.3 µg/mL) | > 500 | > 500 | > 500 | > 500 | > 500 | > 500 | 62.5 (≈ 19.3 µg/mL) | Not Active | > 500 | IC50 (CCRF-CEM; ccrf-cem): Not Active; IC50 (HeLa S3; hela s3): Not Active; MIC80 (Aspergillus fumigatus [20]): > 500 µM; MIC80 (Lichtheimia corymbifera [21]): 62.5 µM (≈ 19.3 µg/mL); MIC80 (Clavispora lusitaniae [22]): > 500 µM; MIC80 (Candida albicans [23]): > 500 µM; IC50 (L1210; l1210): Not Active; MIC80 (Pichia kudriavzevii [24]): > 500 µM |
| COC(=O)/C=C1\C=C(c2ccc(Br)cc2)C(=O)O1 | > 125 | > 125 | > 125 | > 125 | > 125 | > 125 | > 125 | > 125 | > 125 | > 125 | > 125 | > 125 | > 125 | > 125 | > 125 | > 125 | > 125 | > 125 | Not Active | > 125 | IC50 (CCRF-CEM; ccrf-cem): Not Active; IC50 (HeLa S3; hela s3): Not Active; MIC80 (Aspergillus fumigatus [20]): > 125 µM; MIC80 (Lichtheimia corymbifera [21]): > 125 µM; MIC80 (Clavispora lusitaniae [22]): > 125 µM; MIC80 (Candida albicans [23]): > 125 µM; IC50 (L1210; l1210): Not Active; MIC80 (Pichia kudriavzevii [24]): > 125 µM |

Reference: ChEMBL document CHEMBL1157589, “Antifungal 3,5-disubstituted furanones: From 5-acyloxymethyl to 5-alkylidene derivatives” (Bioorg Med Chem, 2010)
